GASC-1 inh – inhibitors of human GASC-1 (JMJD2C) demethylase. Q9H3R0. GST-JMJD2C(1-420) H3K9me3 demethylation, DELFIA europium. 330,000 compounds, 0.069% hits. inhibition, % at 2.35 µM;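 active = more than half of a compound's replicate wells show inhibition beyond 50%, single wells judged on their own value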;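 note: signal counts dimethyl H3K9 product captured on neutravidin plate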
Furin inh – inhibitors of human furin. P09958. purified furin, fluorogenic substrate cleavage. inhibition, % at 20 µM or 30 µM. 220,000 compounds, 0.061% hits; in the data active = inhibition above about 25%
NR2E3 ag-1 – agonists of human nuclear receptor NR2E3 | AID 2300 | 320,000 compounds, 0.12% hits | GST-NR2E3/biotin-RetCOR TR-FRET, 1536-well | Q9Y5X4 | inhibition of corepressor binding, % at 4.78 µM;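 active = percent inhibition above the cutoff of mean plus 3 SD of all tested compounds, set per screening campaign, cut at about 20% in these data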
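System: GST-NR2E3 and biotin-RetCOR proteins; probe or stimulus: 7 nM biotin-RetCOR; doses: compound at 4.8 µM, single dose; schedule: Compound–protein incubation for 5 h at 4 °C; detection: time-resolved FRET; read-out: percent inhibition; controls: biotin wells as high control, 0.6% DMSO wells as low control; format: 1536-well plates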
NR2E3 ag-2 – activates human NR2E3 receptor | inhibition of corepressor binding, % at 3.98 µM | Q9Y5X4 | 360,000 compounds, 0.35% hits | AID 602229 | CHO-S Gal4-NCOR/VP16-NR2E3 two-hybrid, luciferase;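 active = inhibition above the mean of all tested compounds plus 3 SD, cut at about 70% in these data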;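 note: higher means lower luciferase signal from less NR2E3 corepressor binding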
PGE2 EP2 inh – inhibitors of human EP2 prostaglandin E2 receptor; P43116; 260,000 compounds, 0.52% hits; inhibition, % at 25 µM; AID 1422; C6 glioma cells expressing human EP2, cAMP TR-FRET; cells stimulated with saturating PGE2;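 active = percent inhibition above 40 after rounding to a whole number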;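 note: rat C6 glioma host cells with rolipram phosphodiesterase inhibitor present; the protocol text gives 20 µM as final concentration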
Target sequence (P43116 whole entry, looked up): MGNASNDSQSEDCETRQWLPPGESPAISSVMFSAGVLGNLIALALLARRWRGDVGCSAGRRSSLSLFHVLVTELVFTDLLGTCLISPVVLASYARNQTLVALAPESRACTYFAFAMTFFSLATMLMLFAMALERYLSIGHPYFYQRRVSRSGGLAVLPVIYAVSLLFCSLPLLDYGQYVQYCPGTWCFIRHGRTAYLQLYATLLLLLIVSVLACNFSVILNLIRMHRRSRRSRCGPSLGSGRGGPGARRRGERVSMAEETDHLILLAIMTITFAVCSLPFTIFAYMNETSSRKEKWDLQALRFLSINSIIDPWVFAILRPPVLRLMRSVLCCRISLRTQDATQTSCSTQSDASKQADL
EP2 modulator – modulators of human EP2 prostaglandin E2 receptor | AID 940 | EP2-expressing cells, cAMP HTRF FRET, PGE2 co-stimulation | induction, % at 25 µM | 260,000 compounds, 0.83% hits;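 active = compounds whose cAMP rise, as percent of the full-agonist control response, exceeds 60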;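 note: rat C6 glioma line stably carrying human EP2 under a CMV promoter; the protocol text gives 20 µM as final concentration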
Numbers stand for hits; 0 = inactive; - = no result given; ! = not confirmed by another sample. Hits are enriched below; roughly 1.3% of the tested compounds scored in any of these assays.

SMILES	GASC-1 inh	Furin inh	NR2E3 ag-1	NR2E3 ag-2	PGE2 EP2 inh	EP2 modulator
CCOC(=O)c1c(-c2ccc(C)cc2)csc1NC(=O)COC	-	-	-	-	0	82
COCCN(CCOC)c1ncnc2c1cnn2-c1ccccc1	0	0	0	0	0	78
Cn1ccnc1C1(O)CC2CCC(C1)N2C(=O)c1cccs1 (stereo unspecified)	-	-	-	-	-	0
O=S(=O)(O)c1ccc2c(N=Nc3cccc4ccccc34)c(O)c(S(=O)(=O)O)cc2c1	-	-	-	-	57	0
O=C(O)[C@H](Cc1ccccc1)N1C(=O)c2ccccc2C1=O	-	-	-	-	0	0
CC(=O)Nc1ccc2c(c1)/C(=C/c1ccc([N+](C)(C)C)cc1)c1ccccc1-2	-	-	-	-	48	0
CCOc1cc(/C=N/NC(N)=O)cc(Br)c1OCc1ccccc1F	0	0	0	0	0	62.1
CCCNc1nc2c(c(=O)[nH]c(=O)n2C)n1Cc1ccccc1Cl	-	-	-	-	0	0
CC(C)(C)c1ccc(CN2CCN([C@H](c3ccccc3)c3ccc(Cl)cc3)CC2)cc1	-	-	-	-	45	0
O=C1NC(=S)S/C1=C\c1ccc(Cl)c(Cl)c1	-	-	-	-	0	0
N/C(=N\OC(=O)COc1ccc2ccccc2c1Br)c1ccccn1	0	0	0	0	0	62
c1ccc(CCNc2ncnc3sccc23)nc1	0	0	0	0	0	0
O=C(Nc1ccccc1O)c1c(O)c2c([nH]c1=O)CCCC2	0	0	0	0	64!	0
O=C(Nc1ccc2nn(-c3ccccc3)nc2c1)c1ccco1	0	0	0	0	41!	0
CCOC(=O)C1=C(C)NC(=S)N(C(C)=O)C1c1ccccc1 (stereo unspecified)	0	0	0	0	-	65
Cc1onc(-c2ccccc2Cl)c1C(=O)Nc1sc2c(c1C(N)=O)CCC(C)C2 (stereo unspecified)	0	0	0	0	-	62
CCOc1ccc2[nH]c(=O)c(C(c3nnnn3Cc3ccc(F)cc3)N3CCC(C)CC3)cc2c1 (stereo unspecified)	-	-	-	-	0	0
c1cncc(CSc2nnc3c4c5c(sc4nc(C4CC4)n23)CCCC5)c1	-	-	-	-	0	0
Cc1ccc2nc(/C(C#N)=C/c3cn[nH]c3-c3ccc(F)cc3)[nH]c2c1	0	28	0	0	0	0
O=C(C(Cc1ccccc1)N1C(=O)c2ccccc2C1=O)N1CCc2ccccc21 (stereo unspecified)	0	0	0	0	0	64
COc1ccc(CNc2ncnc3sccc23)cc1OC	0	-	0	80	-	-
COc1ccc(-n2ncc3c2CC(C)(C)CC3NC(=O)CN2CCOC2=O)cc1 (stereo unspecified)	0	-	-	0	-	-
CCc1ccc(C2C(C#N)=C(N)SC(N)=C2C#N)s1	0	0	0	0	0	0
Cc1cc(SCn2nnc3ccccc3c2=O)nc2ccccc12	0	0	0	0	0	0
COc1ccc(N2C(=O)c3ccccc3C2=O)cc1	0	0	0	0	0	0
SMILES	GASC-1 inh	Furin inh	NR2E3 ag-1	NR2E3 ag-2	PGE2 EP2 inh	EP2 modulator
O=C(Nc1ccc2nn(-c3ccccc3)nc2c1)c1cccnc1	0	0	0	0	40	0
CCc1nc(SCC(=O)NCc2cccs2)c2c(C)c(C)sc2n1	-	-	-	-	0	0
Cc1cc2ccccc2n2c(=O)n(CC(C)NC(=O)c3ccnn3C)nc12 (stereo unspecified)	-	-	-	-	0	0
Cc1cc(=O)[nH]c(NC2CCN(Cc3ccccc3)CC2)n1	-	-	-	-	-	0
COC(=O)C1=CN(Cc2ccc(OC)cc2)C=C(C(=O)OC)C1c1ccsc1	0	0	0	0	0	61
CN(C)CCCN1C(=O)c2cccc3c([N+](=O)[O-])ccc(c23)C1=O	0	0	0	0	80	0
Cc1ccc(C)n1Cc1ccc(C(=O)O)cc1	-	0	34	0	0	0
Oc1ccccc1Nc1nc(NCc2ccco2)c2ccccc2n1	0	0	0	0	0	0
COc1ccc2cc(C#N)c(SCC(=O)Nc3ccc(OC)c(OC)c3)nc2c1	-	-	-	-	0	0
CCOC(=O)C1(C)C=C(Nc2ccccc2)C(=O)N1c1ccccc1 (stereo unspecified)	0	0	0	0	0	62
O=C1c2ccccc2-n2c1nc1ccccc1c2=O	0	0	0	0	54	0
COc1ccc(C2CC(C(F)(F)F)n3nc(C(=O)O)cc3N2)cc1OC (stereo unspecified)	0	0	0	0	0	62
Cc1cccc(CN2CCC(Oc3ccc(C(=O)N4CCCC4)cc3)CC2)n1	65.7	-	0	0	-	-
CCCc1nnc(NC(=O)Cc2c(F)cccc2Cl)s1	-	-	-	-	0	0
Cc1nn(-c2cc(C)c3ccccc3n2)c2c1CCC2	0	0	0	0	0	64
Cc1nnc(SCC(=O)n2c3c(c4ccccc42)CCCC3)s1	0	0	0	0	0	64
O=C(Nc1ccc(Cl)c(C(F)(F)F)c1)NC1CC2CCCC(C1)N2Cc1ccccc1 (stereo unspecified)	0	0	0	-	51	0
Cc1cccc(-c2nnc3n2N=C(c2ccccc2)CS3)c1	0	0	0	0	0	63
CCOC(=O)c1cc(C)sc1/N=C/C1C(=O)CC(C)(C)CC1=O	0	26	0	0	0	0
N/C(=N\OC(=O)COc1ccc(Br)cc1Cl)c1ccccn1	0	0	0	0	0	0
Cc1ccc(Cl)cc1N1CCN(C(=O)CSc2nnc3n2C(C)(C)Cc2ccccc2-3)CC1	0	0	0	87	0	0
Cc1ccc(-c2oc3ncnc(N)c3c2-c2ccc(C)cc2)cc1	0	0	0	0	0	61
c1ccc(Nc2nc(NCc3ccco3)c3ccccc3n2)cc1	0	0	0	0	62	0
COc1cc(OC)c(NC2c3ccccc3C(=O)N2c2cc(C)ccn2)cc1Cl (stereo unspecified)	0	0	0	0	0	0
C=CCNc1nc(N)c(C(=O)Nc2cc(C)on2)s1	0	0	0	0	46	0
SMILES	GASC-1 inh	Furin inh	NR2E3 ag-1	NR2E3 ag-2	PGE2 EP2 inh	EP2 modulator
CCC(=O)N(Cc1ccccc1)Cc1cc2cc(C)ccc2n2nnnc12	-	-	-	-	0	0
CCC(=O)Nc1sc2c(c1C#N)CCC2	0	0	0	0	0	0
C[C@H]1C[C@@H]2[C@@H]3CCC4=CC(=O)C=C[C@@]4(C)[C@@]3(F)[C@H](O)C[C@@]2(C)[C@]1(O)C(=O)COP(=O)(O)O	-	-	-	-	42	0
COc1ccc(CNC(=O)Cc2nn(C)c(=O)c3ccccc23)cc1	0	0	0	102	0	0
c1ccc(C[n+]2cccc(-c3cc4ccccc4[nH]3)c2)cc1	-	-	-	-	59	0
Cc1ccc(/C=N/NC(=O)NC2CCCCC2)o1	0	0	0	0	0	0
CSc1cccc(NC(=O)c2sc3nc4n(c(=O)c3c2C)CCC4)c1	0	-	0	0	-	-

Source: PubChem BioAssay
